Results as given in ChEMBL document CHEMBL1127500, “Structure-activity studies of benzimidazole-based DNA-cleaving agents. Comparison of benzimidazole, pyrrolobenzimidazole, and tetrahydropyridobenzimidazole analogues” (1994).

Legend:
Type in all cases: functional
HOP-18 = test: Antitumor activity against HOP-18 cell line; conditions: Homo sapiens, read-out: Log LC50 (the source's name) (converted)
Procedure, shortened: (§1)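 Drugs were screened against a panel of up to 60 human cancer cell lines. The end-point was LC50, the drug concentration lethal to 50% of the cancer cells. Values were expressed as log LC50 and plotted as mean graphs centred on the log of the panel-mean LC50. Bars to the right mark lines with lower log LC50 than the mean.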

SW-620 = test: Antitumor activity against SW-620 cell line; conditions: Homo sapiens
Procedure, shortened: (§2)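 Screened against a panel of up to 60 human cancer cell lines. Read-out is LC50, the drug concentration lethal to 50% of the cells, expressed as log LC50. The mean log LC50 across the screened lines is the centre line of the mean graph. Each line's deviation from that mean is shown as a bar.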

NCI-H522 = test: Antitumor activity against NCI-H522 cell line; conditions: Homo sapiens; procedure, shortened: as §1
M19-MEL = test: Antitumor activity against M 19-MEL cell line; conditions: Homo sapiens; procedure, shortened: as §1
EKVX = test: Antitumor activity against EKVX cell line; conditions: Homo sapiens; procedure, shortened: as §1
UO-31 = test: Antitumor activity against Renal cancer UO-31 cell line; conditions: Homo sapiens; procedure, shortened: as §1
Malme-3M = test: Antitumor activity against MALME-3M cell line; conditions: Homo sapiens; procedure, shortened: as §1
NCI-H226 = test: Antitumor activity against NCI-H226 cell line; conditions: Homo sapiens; procedure, shortened: as §1
SNB- = test: Antitumor activity against SNB-71 cell line; conditions: Homo sapiens, read-out: Log LC50 (the source's name) (converted); procedure, shortened: as §2
K562 = test: Antitumor activity against K-562 leukemia cell line; conditions: Homo sapiens, read-out: Log LC50 (the source's name) (converted); procedure, shortened: as §1
ACHN = test: Antitumor activity against Renal cancer ACHN cell line; conditions: Homo sapiens, read-out: Log LC50 (the source's name) (converted); procedure, shortened: as §1
OVCAR-8 = test: Antitumor activity against OVCAR-8 cell line; conditions: Homo sapiens, read-out: Log LC50 (the source's name) (converted); procedure, shortened: as §1
RXF 393 = test: Antitumor activity against Renal cancer RXF-393 cell line; conditions: Homo sapiens; procedure, shortened: as §1
DLD-1 = test: Antitumor activity against DLD-1 cell line; conditions: Homo sapiens; procedure, shortened: as §1
A549 = test: Antitumor activity against A549/ATCC cell line; conditions: Homo sapiens; procedure, shortened: as §1
XF498 = test: Antitumor activity against XF 498 cell line; conditions: Homo sapiens, read-out: Log LC50 (the source's name) (converted); procedure, shortened: as §2
IGROV-1 = test: Antitumor activity against IGROVI cell line; conditions: Homo sapiens; procedure, shortened: as §1
SK-OV-3 = test: Antitumor activity against SK-OV-3 cell line; conditions: Homo sapiens, read-out: Log LC50 (the source's name) (converted); procedure, shortened: as §2
U-251 = test: Antitumor activity against U251 cell line; conditions: Homo sapiens; procedure, shortened: as §2
UACC-257 = test: Antitumor activity against UACC-257 cell line; conditions: Homo sapiens; procedure, shortened: as §2
NCI-H322M = test: Antitumor activity against NCI-H322M cell line; conditions: Homo sapiens, read-out: Log LC50 (the source's name) (converted); procedure, shortened: as §1
OVCAR-3 = test: Antitumor activity against OVCAR-3 cell line; conditions: Homo sapiens; procedure, shortened: as §1
SK-MEL-2 = test: Antitumor activity against SK-MEL-2 cell line; conditions: Homo sapiens, read-out: Log LC50 (the source's name) (converted); procedure, shortened: as §1
HCT-15 = test: Antitumor activity against HCT-15 cell line; conditions: Homo sapiens, read-out: Log LC50 (the source's name) (converted); procedure, shortened: as §1
HT-29 = test: Antitumor activity against HT 29 cell line; conditions: Homo sapiens, read-out: Log LC50 (the source's name) (converted); procedure, shortened: as §1
SK-MEL-28 = test: Antitumor activity against SK-MEL-28 cell line; conditions: Homo sapiens; procedure, shortened: as §2
[1] = Mean log10 LC50 was determined; procedure, shortened: as §2
RPMI-8226 = test: Antitumor activity against RPMI-8226 leukemia cell line; conditions: Homo sapiens, read-out: Log LC50 (the source's name) (converted); procedure, shortened: as §1
KM12 = test: Antitumor activity against KM 12 cell line; conditions: Homo sapiens, read-out: Log LC50 (the source's name) (converted); procedure, shortened: as §1
M14 = test: Antitumor activity against M 14 cell line; conditions: Homo sapiens; procedure, shortened: as §1
SF-295 = test: Antitumor activity against SF-295 cell line; conditions: Homo sapiens, read-out: Log LC50 (the source's name) (converted); procedure, shortened: as §1
HOP-92 = test: Antitumor activity against HOP-92 cell line; conditions: Homo sapiens, read-out: Log LC50 (the source's name) (converted); procedure, shortened: as §1
SK-MEL-5 = test: Antitumor activity against SK-MEL-5 cell line; conditions: Homo sapiens; procedure, shortened: as §2
SNB-75 = test: Antitumor activity against SNB-75 cell line; conditions: Homo sapiens; procedure, shortened: as §2
OVCAR-4 = test: Antitumor activity against OVCAR-4 cell line; conditions: Homo sapiens; procedure, shortened: as §1
LXFL 529 = test: Antitumor activity against […] cell line; conditions: Homo sapiens; procedure, shortened: as §1
OVCAR-5 = test: Antitumor activity against OVCAR-5 cell line; conditions: Homo sapiens; procedure, shortened: as §1
HOP-62 = test: Antitumor activity against HOP-62 cell line; conditions: Homo sapiens; procedure, shortened: as §1
TK-10 = test: Antitumor activity against Renal cancer TK-10 cell line; conditions: Homo sapiens; procedure, shortened: as §1
LOX IMVI = test: Antitumor activity against LOX IMVI cell line; conditions: Homo sapiens; procedure, shortened: as §1
SNB-19 = test: Antitumor activity against SNB-19 cell line; conditions: Homo sapiens; procedure, shortened: as §2
DMS-114 = test: Antitumor activity against DMS 114 cell line; conditions: Homo sapiens; procedure, shortened: as §1
CAKI-1 = test: Antitumor activity against Renal cancer CAKI-1 cell line; conditions: Homo sapiens, read-out: Log LC50 (the source's name) (converted); procedure, shortened: as §1
KM-20L2 = test: Antitumor activity against KM 20L2 cell line; conditions: Homo sapiens; procedure, shortened: as §1
786-0 = test: Antitumor activity against Renal cancer 786-O cell line; conditions: Homo sapiens; procedure, shortened: as §1
SN12C = test: Antitumor activity against Renal cancer SN 12C cell line; conditions: Homo sapiens; procedure, shortened: as §1
HCC 2998 = test: Antitumor activity against HCC2998 cell line; conditions: Homo sapiens, read-out: Log LC50 (the source's name) (converted); procedure, shortened: as §1
CCRF-CEM = test: Antitumor activity against CCRF-CEM leukemia cell line; conditions: Homo sapiens, read-out: Log LC50 (the source's name) (converted); procedure, shortened: as §1
MOLT-4 = test: Antitumor activity against MOLT-4 leukemia cell line; conditions: Homo sapiens; procedure, shortened: as §1
SF-539 = test: Antitumor activity against SF-539 cell line; conditions: Homo sapiens; procedure, shortened: as §1
SF-268 = test: Antitumor activity against SF-268 cell line; conditions: Homo sapiens; procedure, shortened: as §1

CC(=O)OC1CCn2c1nc1c2C(=O)C(N2CC2)=C(C)C1=O (stereo unspecified)
CC50 (HOP-18): 3160 nM
LC50 (SW-620): 4270 nM
LC50 (NCI-H522): 100 nM
LC50 (M19-MEL): > 100000 nM
LC50 (EKVX): 832 nM
LC50 (concentration lethal to 50% of cancer cells) (UO-31): 145 nM
LC50 (Malme-3M): 589 nM
LC50 (NCI-H226): 955 nM
CC50 (SNB-): 6460 nM
CC50 (K562): > 100000 nM
CC50 (ACHN): 2340 nM
CC50 (OVCAR-8): 1000 nM
LC50 (RXF 393): 51.3 nM
LC50 (DLD-1): 53700 nM
LC50 (A549): 7760 nM
CC50 (XF498): 126 nM
LC50 (IGROV-1): 8130 nM
CC50 (SK-OV-3): 2950 nM
LC50 (U-251): 3090 nM
LC50 (UACC-257): 2040 nM
CC50 (NCI-H322M): 2690 nM
LC50 (OVCAR-3): 3390 nM
CC50 (SK-MEL-2): 479 nM
CC50 (HCT-15): 3090 nM
CC50 (HT-29): 5370 nM
LC50 (SK-MEL-28): 603 nM
Mean log LC50 [1]: -5.68
CC50 (RPMI-8226): > 100000 nM
CC50 (KM12): 1070 nM
LC50 (M14): 324 nM
CC50 (SF-295): 2000 nM
CC50 (HOP-92): 11200 nM
LC50 (SK-MEL-5): 224 nM
LC50 (SNB-75): 603 nM
LC50 (OVCAR-4): 380 nM
LC50 (LXFL 529): 525 nM
LC50 (OVCAR-5): 3390 nM
LC50 (HOP-62): 219 nM
LC50 (TK-10): 2880 nM
LC50 (LOX IMVI): 66.1 nM
LC50 (SNB-19): 2570 nM
LC50 (DMS-114): > 100000 nM
CC50 (CAKI-1): 6460 nM
LC50 (concentration lethal to 50% of cells) (KM-20L2): 4370 nM
LC50 (786-0): 347 nM
LC50 (SN12C): 617 nM
CC50 (HCC 2998): 372 nM
CC50 (CCRF-CEM): > 100000 nM
LC50 (MOLT-4): > 100000 nM
LC50 (concentration lethal to 50% of cells) (SF-539): 631 nM
LC50 (SF-268): 5620 nM
